Bioassay records as filed in PubChem BioAssay.
A selection: hits, their analogues and other compounds. The true share with any hit is near 3.8%.
KCNQ1 act = human KCNQ1 channel potentiation or activation | P51787 | CHO-K1 KCNQ1, thallium flux FluxOR fluorescence; stronger effect = higher value | B-score at 10 µM | 0.35% of 310,000 active;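 active means fluorescence ratio B-score, a plate-corrected score, at least three library SD, with initial intensity B-score within 5 SD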
Target sequence (P51787 whole entry, looked up): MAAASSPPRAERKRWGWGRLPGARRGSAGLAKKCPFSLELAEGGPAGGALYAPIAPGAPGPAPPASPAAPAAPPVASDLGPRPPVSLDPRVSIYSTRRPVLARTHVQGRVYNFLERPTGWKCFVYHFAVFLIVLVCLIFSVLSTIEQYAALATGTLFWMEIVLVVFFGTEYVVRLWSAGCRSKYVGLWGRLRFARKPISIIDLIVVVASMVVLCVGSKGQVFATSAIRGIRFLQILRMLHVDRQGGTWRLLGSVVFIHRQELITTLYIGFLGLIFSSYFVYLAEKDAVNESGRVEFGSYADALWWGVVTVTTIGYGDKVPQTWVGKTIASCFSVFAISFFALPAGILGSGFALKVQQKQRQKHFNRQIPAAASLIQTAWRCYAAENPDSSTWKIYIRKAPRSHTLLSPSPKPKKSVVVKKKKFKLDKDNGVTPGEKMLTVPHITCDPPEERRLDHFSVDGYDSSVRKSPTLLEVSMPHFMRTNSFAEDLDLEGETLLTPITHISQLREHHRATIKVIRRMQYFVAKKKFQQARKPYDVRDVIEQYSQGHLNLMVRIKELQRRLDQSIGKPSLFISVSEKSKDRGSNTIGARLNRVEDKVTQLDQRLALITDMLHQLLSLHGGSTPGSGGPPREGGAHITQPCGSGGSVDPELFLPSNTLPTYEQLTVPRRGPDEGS
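System: Stable KCNQ1 CHO-K1 line | Incubation: 90 min dye loading and 20 min compound exposure, both at room temperature | Measure: Ratio B score | Medium: Assay buffer for compound exposure, DMSO matched across wells | Compound dosing: Single-concentration screen | Probe or stimulus: K+/Tl+ depolarizing stimulus | Measured by: Kinetic FluxOR fluorescence, 10 s baseline plus 110 s post-stimulus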
KCNK3 inh = human KCNK3 channel inhibition, primary screen; 0.84% of 340,000 active; CHO-KCNK3 thallium flux, FluxOR fluorescence; stronger effect = lower value; AID 602410; B-score at 10 µM; O14649;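 active means B-score under library mean minus 4 SD, starting fluorescence ratio at most library mean plus 5 SD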;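 further: more negative B-score means stronger inhibition of thallium flux through KCNK3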
Kir21 block = inhibitors of mouse Kir2.1 inward-rectifier potassium channel | AID 1672 | B-score at 10 µM | HEK293-Kir2.1, FluxOR thallium flux fluorescence; stronger effect = lower value | 0.85% of 310,000 active;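 active means fluorescence ratio B-score at or below minus 3 SD of library scores, with starting-brightness B-score within 2 SD, cut at about -4.2 in these data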;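 further: channel flux triggered by added potassium and thallium sulfate stimulus; B-score of peak minus minimum fluorescence over baseline after thallium stimulus; more negative B-score means stronger Kir2.1 block with less thallium influx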
hERG rescue = hERG (human) protection from proarrhythmic block | AID 1511 | Q12809 | CHO-hERG, FluxOR thallium flux, dofetilide IC70 present | 0.51% of 310,000 active | activation (rescue from dofetilide block), less the hit threshold, % at 10 µM;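 active means activation above the mean of controls blocked by dofetilide plus 5 SD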;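 further: thallium influx through hERG after potassium depolarization seen as dye fluorescence rise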
KCNQ1 inh = inhibitors of human KCNQ1 potassium channel. P51787. CHO-K1 KCNQ1, FluxOR thallium flux fluorescence; stronger effect = higher value. B-score at 10 µM. 1.3% of 310,000 active. AID 2642;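 active means compounds whose thallium flux B-score, printed positive for inhibition, exceeds three library SD while starting fluorescence stays within three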;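 further: channel opened by potassium depolarization with thallium stimulus after 20 min compound exposure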
KCNK9 block = human KCNK9 channel inhibition; Q9NPC2; HEK293 KCNK9, FluxOR thallium flux fluorescence; stronger effect = lower value; 1.2% of 310,000 active; B-score at 10 µM;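 active means ratio B-score over 3 SD below the library mean, with starting fluorescence within 5 SD of its mean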;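 further: negative B-score means less thallium flux so channel inhibition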
* = called active by the depositor; i = inactive; . = no result shown.

SMILES	KCNQ1 act	KCNK3 inh	Kir21 block	hERG rescue	KCNQ1 inh	KCNK9 block
NC(=O)CCS(=O)(=O)c1ccc(Cl)cc1	i	i	3.4	6.4*	i	i
COc1ccc(CCNC(=O)C(C)c2ccc([N+](=O)[O-])cc2)cc1 (stereo unspecified)	i	i	-4.5*	-6	i	i
CN(C)C(=O)c1ccc(COc2ccccc2Br)o1	i	i	0.48	-6	i	i
CC(=O)c1ccc(NC(=O)Nc2ccncc2)cc1	i	i	0.84	4.8*	i	i
COc1ccc(CN2[C@@H](CC(=O)O)c3ccccc3S2(=O)=O)cc1	i	i	0.04	6.7*	i	i
CCN(Cc1ccccc1)C(c1ccccn1)c1nnnn1C(C)(C)CC (stereo unspecified)	i	i	-2.2	-5	i	-8*
NC(=O)c1ccccc1NC(=O)/C=C/C(=O)O	i	i	-0.02	15*	i	i
COc1ccc(N2C(=O)C(Cl)=C(Oc3cccc(OC)c3)C2=O)cc1	i	i	0.92	-4	i	i
CCN(c1ccc(NC(=O)c2ccc(Cl)nc2)cc1)C(C)C	i	i	1.1	5.9*	i	i
CN(CC(=O)Nc1ccc(Cl)cc1)C1=NS(=O)(=O)c2ccccc21	.	i	.	.	.	.
O=C(CSc1nnc(SCc2cccc3ccccc23)s1)c1ccc2c(c1)OCO2	8*	i	-0.52	-8	i	i
CCCc1nc2ccc(NC(=O)c3cccs3)cc2c(=O)n1Cc1ccc(Cl)cc1	i	i	0.78	-9	i	-6.8*
NC(=NCCc1ccccc1)c1cccc([N+](=O)[O-])c1	i	i	1.5	-7	7*	i
Cc1onc(-c2ccccc2)c1C(=O)NNC(=S)NC(=O)c1ccc(Br)cc1	34*	i	1.8	-16	i	i
Cc1cc(Cn2nc(C(=O)NCc3cccc(C(F)(F)F)c3)cc2-c2ccccc2)on1	.	-9.7*	.	.	.	.
COc1cc(-c2cc(C(=O)Nc3c(Cl)cc(Cl)cc3Cl)c3ccccc3n2)cc(OC)c1OC	i	i	-0.97	-13	7*	i
OCCOCCN1CCN(C2=Nc3ccccc3Sc3ccccc32)CC1	i	i	-0.6	.	i	i
CCC(C(=O)NCCc1c[nH]c2cc(OC)ccc12)c1ccccc1 (stereo unspecified)	i	i	-3	-3	i	i
Cc1ccc(COc2ccc(Br)cc2/C=N/O)cc1	i	i	2.1	-3	i	i
COc1cc(CNCCc2ccccc2F)ccc1OCc1ccc(Cl)nc1	i	i	-5.1	-6	i	i
COCCNc1ncnc2c1cnn2-c1ccc(Cl)cc1	i	i	1.2	-8	i	i
CCC(=O)Nc1cccc(-c2nnc(-c3ccccc3)o2)c1	i	i	0.2	-18	i	i
CC(=O)N1CCN(c2ccccc2NC(=O)COc2cc(C)ccc2C(C)C)CC1	i	i	-3.2	-24	6*	i
CC(=O)CC(=O)Nc1ncc(C(F)(F)F)cc1Cl	i	i	-1	-7	i	i
CCOC(=O)c1c(NC(C)=O)sc2c(OCC(O)CNC(C)(C)C)c(Br)ccc12 (stereo unspecified)	i	i	-6.1*	-16	i	i
SMILES	KCNQ1 act	KCNK3 inh	Kir21 block	hERG rescue	KCNQ1 inh	KCNK9 block
CCOC(=O)c1sc(NC(=O)c2c(C)nn(Cc3ccccc3)c2C)cc1C	.	-11*	.	.	.	.
CCCCC(Nc1ncnc2ccccc12)C(=O)O (stereo unspecified)	16*	i	2	-10	i	i
CC1CCc2cc(F)ccc2N1S(=O)(=O)c1ccc(F)cc1 (stereo unspecified)	i	i	-4.3*	3	i	i
CN1/C(=C\C(=O)c2cncc(Br)c2)C(C)(C)c2ccccc21	i	i	1	-27	i	i
Cc1cc(CSc2nc(C)cc(=O)[nH]2)c2ncccc2c1	i	i	-0.14	-16	i	i
Cn1c(=S)[nH]c2sc3c(c2c1=O)CCC(C(C)(C)C)C3 (stereo unspecified)	80*	i	-0.5	57*	i	i
CSc1ccccc1-n1nnnc1SCC(=O)Nc1ccccc1C	i	i	-1.4	-16	i	i
CC[C@@]1(C(=O)OC)N[C@H](CN(C)C(=O)Nc2ccc(C)cc2)[C@@H]2C(=O)N(Cc3ccccc3)C(=O)[C@@H]21	.	i	.	.	.	.
COc1ccccc1NC(=O)CSc1nc2ccccc2cc1Cc1ccccc1	i	i	-0.36	-8	i	-7.9*
CN(O)/C=C/C(=O)c1ccc(Br)cc1	i	i	0.86	-14	i	i
COc1ccc(Nc2nc(-c3cccs3)nc3ccccc23)cc1S(=O)(=O)N1CCOCC1	i	-11*	1.1	-27	i	i
c1ccc(CCCCc2ccccn2)cc1	.	i	.	.	.	.
CC(=O)Nc1ccc(S(=O)(=O)N2CCC(C(=O)O)CC2)cc1	10*	i	0.73	0	i	i
CCCCCCCCCCn1ccc(=N)cc1	i	i	-3.1	-24	9*	i
CC1CCN(CCOCCOc2ccccc2-c2ccccc2)CC1	i	i	-5.5*	-11	i	i
COc1ccc(OCCOCCOc2ccc(C)cc2[N+](=O)[O-])cc1	i	i	-0.02	-6	i	i
CCN(CC)c1ccc2cc(S(=O)(=O)c3ccc(Cl)cc3)c(=O)oc2c1	i	i	-1.6	-8	10*	i
CCN(C(=O)c1cc2c(=O)n3cccc(C)c3nc2n1CCCOC)C1CCCCC1	i	-11*	0.73	-14	i	i
C[C@H]1CN=C(Nc2ccccc2)N1CCC1CCCCC1	i	i	0.07	-8	i	i
Cc1cc(C)c(C#N)c(SCC(=O)CC(=O)OC(C)C)n1	i	i	-0.89	-8	i	i
CC(C)CC1(C)NC(=O)N(Cc2cc([N+](=O)[O-])cc3c2OCOC3)C1=O (stereo unspecified)	i	i	-0.83	-14	i	i
CCCCOC(=O)C(NC(=O)c1ccccc1)=C(C)C	i	i	-0.01	-15	i	i
